4 molecules from ChEMBL document CHEMBL4406880, “Design, synthesis, and bioactivity of dihydropyrimidine derivatives as kinesin spindle protein inhibitors” (Bioorg Med Chem, 2019) can be followed below.

The nature of series [1]: Growth inhibition of human HEK293 cells assessed as cell viability at 0.39 ug incubated for 48 hrs by MTT assay relative to control. As to conditions: read-out: Activity. The class given is cell-based.
A short description of series [2]: Growth inhibition of human HEK293 cells assessed as cell viability at 1.56 ug incubated for 48 hrs by MTT assay relative to control. As to conditions: read-out: Activity. It is filed as cell-based. On the technique in general: Tetrazolium dyes change colour on reduction, which living cells bring about.
Series [3] is described as follows: Growth inhibition of human HEK293 cells assessed as cell viability at 6.25 ug incubated for 48 hrs by MTT assay relative to control. It is filed as cell-based. The note with it: read-out: Activity.
The nature of series [4]: Growth inhibition of human HEK293 cells assessed as cell viability at 25 ug incubated for 48 hrs by MTT assay relative to control. The note with it: read-out: Activity. It is filed as cell-based.
Series [5] is described as follows: Growth inhibition of human HEK293 cells assessed as cell viability at 100 ug incubated for 48 hrs by MTT assay relative to control. It is filed as cell-based. The note with it: read-out: Activity.
Series [6] can be described thus: Inhibition of kinesin (unknown origin) assessed as reduction in ATPase activity using microtubule as substrate measured for 5 to mins. The arrangement: species or system Homo sapiens.
The test system of series [7] is MCF7. Kind of series: Antiproliferative activity against human MCF7 cells assessed as growth percentage incubated for 72 hrs by XTT assay. The class given is functional, cell-based. The note with it: MCF7, 72 h.
The subject of series [8] is HeLa. The series is described as follows: Antiproliferative activity against human HeLa cells assessed as growth percentage incubated for 72 hrs by XTT assay. The class given is functional, cell-based.
Series [9] concerns SNB-75. The series is described as follows: Cell cycle arrest in human SNB75 cells assessed as accumulation in G0/G1 phase at 2 uM incubated for 24 hrs by propidium iodide based flow cytometry (reference value: 55.62 %). It is filed as functional. Put shortly: (§1)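 SNB-75 cells were exposed to 2 µM for 24 h at 37 °C, 5% CO2, then washed with PBS and fixed in 70% ethanol on ice for 15 min. They were stained 1 h at room temperature with 50 µg/mL propidium iodide, 0.1 mg/mL RNase A and 0.05% Triton X-100. DNA content was read by flow cytometry to give the % of cells in pre-G1, G0/G1, S and G2/M.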
For orientation: In flow cytometry, cells or beads pass a laser one at a time.

Series [10] concerns SNB-75. The series is described as follows: Cell cycle arrest in human SNB75 cells assessed as accumulation in S phase at 2 uM incubated for 24 hrs by propidium iodide based flow cytometry (reference value: 33.92 %). The class given is functional. Put shortly: as §1
Series [11] deals with SNB-75. The series is described as follows: Cell cycle arrest in human SNB75 cells assessed as accumulation in G2/M phase at 2 uM incubated for 24 hrs by propidium iodide based flow cytometry (reference value: 10.46 %). It is filed as functional. A digest of the protocol: as §1
For series [12], the system named is SNB-75. Kind of series: Cell cycle arrest in human SNB75 cells assessed as accumulation in preG1 phase at 2 uM incubated for 24 hrs by propidium iodide based flow cytometry (reference value: 1.85 %). It is filed as functional. A digest of the protocol: as §1
Series [13] concerns SNB-75. The series is described as follows: Induction of apoptosis in human SNB75 cells assessed as early apoptotic cells at 2 uM incubated for 24 hrs by annexin V FITC and propidium iodide based flow cytometry (reference value: 0.82 %). It is filed as functional.
For series [14], the system named is SNB-75. Kind of series: Induction of apoptosis in human SNB75 cells assessed as late apoptotic cells at 2 uM incubated for 24 hrs by annexin V FITC and propidium iodide based flow cytometry (reference value: 0.59 %). The class given is functional.
In series [15] the test system is SNB-75. The series is described as follows: Induction of apoptosis in human SNB75 cells assessed as necrosis at 2 uM incubated for 24 hrs by annexin V FITC and propidium iodide based flow cytometry (reference value: 0.44 %). The class given is functional.
Series [16] has as its system MDA-MB-435. The series is described as follows: Induction of apoptosis in human MDA-MB-435 cells assessed as active caspase 3 level incubated for 2 hrs by ELISA (reference value: 1). It is filed as functional. A digest of the protocol: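 Active caspase-3 was measured by human sandwich ELISA. Samples were incubated on the plate for 2 h at room temperature. This was followed by 1 h with detection antibody, 30 min with anti-rabbit IgG-HRP, and 30 min with chromogen, with all steps at room temperature. Absorbance was read at 450 nm, and levels were read from a standard curve.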
For orientation: In an ELISA, binding on a coated surface is turned into a signal by an enzyme label.

The subject of series [17] is MDA-MB-435. The series is described as follows: Induction of apoptosis in human MDA-MB-435 cells assessed as active caspase 9 level incubated for 2 hrs by ELISA (reference value: 1). It is filed as functional. Put shortly:
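Caspase-9 was measured by human ELISA on cell lysates, with samples in duplicate. Samples were incubated with detection antibody for 2 h at room temperature. This was followed by 1 h with anti-rabbit IgG-HRP and 10 min with TMB substrate. After a stop solution, absorbance was read at 450 nm.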

Series [18] has as its target Kinesin-like protein KIF11 (Homo sapiens, UniProt P52732). The series is described as follows: Inhibition of recombinant human His-tagged Eg5 (1 to 368 residues) assessed as reduction in ATPase activity by […] based assay.

Kinesin-like protein KIF11, sequence (P52732 whole entry, the tested form may be a part): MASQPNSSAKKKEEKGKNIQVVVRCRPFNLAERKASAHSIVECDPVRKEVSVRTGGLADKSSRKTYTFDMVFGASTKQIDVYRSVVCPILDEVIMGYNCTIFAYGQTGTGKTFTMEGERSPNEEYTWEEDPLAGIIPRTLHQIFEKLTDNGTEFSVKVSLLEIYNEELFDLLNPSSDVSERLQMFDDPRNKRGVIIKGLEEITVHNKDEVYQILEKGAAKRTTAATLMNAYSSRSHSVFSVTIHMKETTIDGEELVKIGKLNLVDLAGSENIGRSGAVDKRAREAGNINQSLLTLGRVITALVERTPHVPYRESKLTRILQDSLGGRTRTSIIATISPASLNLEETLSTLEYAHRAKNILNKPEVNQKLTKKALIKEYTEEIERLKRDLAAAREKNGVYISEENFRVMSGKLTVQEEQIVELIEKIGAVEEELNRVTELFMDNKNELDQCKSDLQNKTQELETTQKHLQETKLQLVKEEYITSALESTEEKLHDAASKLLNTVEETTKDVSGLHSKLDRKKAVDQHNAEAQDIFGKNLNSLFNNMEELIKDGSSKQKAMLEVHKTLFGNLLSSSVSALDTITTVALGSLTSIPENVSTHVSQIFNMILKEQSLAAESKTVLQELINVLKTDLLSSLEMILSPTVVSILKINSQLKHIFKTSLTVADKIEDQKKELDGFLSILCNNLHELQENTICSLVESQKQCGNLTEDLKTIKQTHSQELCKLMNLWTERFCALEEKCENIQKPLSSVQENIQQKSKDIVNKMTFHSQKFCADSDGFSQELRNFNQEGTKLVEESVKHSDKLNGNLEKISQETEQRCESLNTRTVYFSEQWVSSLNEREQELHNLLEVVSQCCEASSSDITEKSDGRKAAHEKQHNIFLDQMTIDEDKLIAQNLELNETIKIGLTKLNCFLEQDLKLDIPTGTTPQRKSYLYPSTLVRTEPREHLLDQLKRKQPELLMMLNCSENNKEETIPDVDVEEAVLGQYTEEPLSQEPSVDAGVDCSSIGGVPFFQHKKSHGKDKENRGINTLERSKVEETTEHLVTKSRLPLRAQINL

For the molecule `COc1cccc2c1C(=O)c1c(O)c3c(c(O)c1C2=O)C[C@@](O)(C(=O)CO)C[C@@H]3O[C@H]1C[C@H](N)[C@H](O)[C@H](C)O1` [DOXORUBICIN], the viability at 48 h, 0.39 ug in series [1] came to 75.1%. In series [2], the viability at 48 h, 1.56 ug stood at 64.7%. For the same molecule, the viability at 48 h, 6.25 ug in series [3] came out at 55.2%. In addition, the viability at 48 h, 25 ug in [4] turned out to be 43.6%. Besides, the viability at 48 h, 100 ug in series [5] was found to be 33.8%.

On to `CC1=C(C(=O)c2ccccc2)C(c2cccc(O)c2)NC(=S)N1C` (centres undefined), for which, in [6], the IC50 (as a rule, the concentration at which inhibition is half-maximal) was determined as 0.1 µM.

On to `CC1=C(C(=O)OCc2ccccc2)C(c2ccco2)NC(=O)N1` (centres undefined), for which the values for the half-inhibitory concentration (IC50) in series [7] and in [8] were 55 µM and 40 µM, respectively.

In the case of `CCOC(=O)C1=C(C)NC(=S)NC1c1cccc(O)c1` (centres undefined) [MONASTROL], the IC50 in series [6] and in series [18] was 20 µM each time. The Activity came to 29.56% in [9]; 29.18% in series [10]; 41.26% in series [11]; 22.58% in series [12]; 4.72% in series [13]; 15.54% in series [14]. Moreover, in [15], the Activity amounted to 2.32%. Further, the “fold change (FC)” value in [16] amounted to 6.9; in series [17], 11.92.
